We go through 1 compound from ChEMBL document CHEMBL4229460, “Design and biological evaluation of novel hybrids of 1, 5-diarylpyrazole and Chrysin for selective COX-2 inhibition” (Bioorg Med Chem, 2018).

What all share (assay type): functional
The test system of assay [1] is HeLa. Kind of assay: Cell cycle arrest in human HeLa cells assessed as accumulation at G1 phase after 24 hrs by propidium iodide staining based flow cytometry. (In general: A flow cytometer gives signals particle by particle.)
The test system of assay [2] is HeLa. Kind of assay: Induction of apoptosis in human HeLa cells assessed as necrotic cells at 5 uM after 48 hrs by Annexin-V-FITC/propidium iodide staining based flow cytometry (reference value: 1.12%). The essentials: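 HeLa cells in DMEM with 10% FBS, penicillin/streptomycin, 37 °C, 5% CO₂; seeded 2 × 10⁵ cells/well in six-well plates, treated at 0, 1.25, 2.5, 5 and 10 μM for 24 h, or at 5 μM for 12, 24, 36 or 48 h. Cells trypsinized, washed in ice-cold PBS, stained in binding buffer with Annexin V-FITC and PI for 10 min in the dark, then analyzed by flow cytometry.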

Assay [3] deals with HeLa. Kind of assay: Cell cycle arrest in human HeLa cells assessed as accumulation at G1 phase at 2.5 uM after 24 hrs by propidium iodide staining based flow cytometry (reference value: 55.51%).
Assay [4] concerns HeLa. Kind of assay: Induction of apoptosis in human HeLa cells assessed as live cells at 5 uM after 36 hrs by Annexin-V-FITC/propidium iodide staining based flow cytometry (reference value: 95.1%). In a few lines:
(§1)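 HeLa seeded at 2 × 10⁵ cells/well. Dose series was 0, 1.25, 2.5, 5 and 10 μM for 24 h; time course was 5 μM for 12, 24, 36 or 48 h. Trypsinized and washed in ice-cold PBS, then stained in binding buffer with Annexin V-FITC and PI for 10 min in the dark. Flow cytometry scored early (Annexin⁺/PI⁻) and late (Annexin⁺/PI⁺) apoptotic cells.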

Assay [5] has as its system HeLa. Kind of assay: Induction of apoptosis in human HeLa cells assessed as early apoptotic cells at 5 uM after 24 hrs by Annexin-V-FITC/propidium iodide staining based flow cytometry (reference value: 1.24 to 2.98%). The essentials: as §1

With `COc1ccc(-c2cc(COC(=O)COc3cc(O)c4c(=O)cc(-c5ccccc5)oc4c3)nn2-c2ccc(C)cc2)cc1`, the Activity entry in the assay with HeLa [1] was “Dose-dependent effect”; with HeLa [2], 1.43%; in the assay on HeLa [3], 67.88%; with HeLa [4], 48.7%; with HeLa [5] it was 31.6 - 34.7%.
